Screening data deposited in PubChem by several laboratories.
Lung fibro prol – blocks proliferation of human lung fibroblasts; viability, % at 10 µM; 1.1% of 85,000 active; LL 47 human lung fibroblast viability, ATP luminescence; active compounds read low; AID 719;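 active means viability at or below 50% in the single dose screen; inactive means viability above 50%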;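 further: compound exposure lasted 72 h before the ATP readout; 100% = median luminescence of untreated cell-only wells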
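Material: human LL 47 lung fibroblast cells; quantity: 1,150 cells/well; medium: IMEM plus 15% FBS; doses: 0.1% DMSO in all compound wells; timing: overnight attachment after seeding, then 72 h compound exposure at 37 °C; detection: CellTiter-Glo luminescence; measure: % viability of median cell-only signal; controls: cell-only wells, no compound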
HUVEC prolif 384 – blocks proliferation of human endothelial cells; HUVEC proliferation, CellTiter-Glo luminescence, 72 h; active compounds read low; viability, % at 10 µM (by protocol); 1.1% of 86,000 active;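 active means viability at or below 30%; inactive means viability above 30%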;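 further: 100% = median luminescence of DMSO-only cell control wells on each plate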
H69AR growth 86K – blocks growth of human H69AR lung tumor cells; AID 598; 6% of 85,000 active; viability, % at 10 µM; H69AR lung tumor viability, ATP luminescence, 72 h; active compounds read low;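 active means viability at or below 40%; inactive means viability above 40%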;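 further: multidrug resistant small cell line overexpressing MRP-1 efflux transporter; 100% = mean luminescence of untreated control wells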
Jurkat viability – reduces viability or proliferation of Jurkat cells; 1.2% of 56,000 active; Jurkat E6.1 viability, ATP luminescence, 48 h; inhibition, % at 4 µM; AID 463;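 active means inhibition above the mean inhibition of all tested compounds plus 3 SD, cut at about 28% in these data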
tolC growth inh – blocks growth of E. coli BW25113 tolC mutant | OD615 | growth inhibition, % at 10 µM (by protocol) | 2.2% of 65,000 active | AID 573;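 active means growth inhibition at or above a cutoff equal to the mean over every tested compound plus 3 SD, cut at about 60% in these data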;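 further: growth measured after 20 h incubation at 37 °C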
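Test system: tolC-deleted E. coli BW25113; medium: LB with kanamycin 50 µg/mL; compound: single-point testing at 10 µM; incubation: 20 h compound exposure of bacteria at 37 °C; signal: OD at 615 nm; evaluation: growth inhibition in percent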
E coli WT exp – growth inhibitors of E. coli BW25113 wild type; growth inhibition, % at 100 µM; OD600 absorbance; 0.15% of 98,000 active;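 active means growth inhibition above about 50% at one test dose, limit read from the data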;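 further: growth measured after 20 h incubation at 37 °C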
* = called active by the depositor; x = no result shown. Rows were chosen to be rich in hits. Some 6.4% of all compounds tested hit in one or more screens of this group.

SMILES	Lung fibro prol	HUVEC prolif 384	H69AR growth 86K	Jurkat viability	tolC growth inh	E coli WT exp
COC(=O)C(Cc1cnc(Cl)s1)(C(=O)OC)c1ccccc1[N+](=O)[O-]	107	108	99	x	x	3
Cc1ccc(S(=O)(=O)Nc2nc3ccccc3nc2NCc2ccco2)cc1	82	80	36*	10	20	0
COC(=O)/C=C1\C(=O)N(c2nc3ccccc3s2)C(=S)N1c1ccc(F)cc1	50*	64	46	x	x	-16
CC1CC(C)CN(C(=O)CN2CCN(Cc3ccc(Cl)cc3)C2=O)C1 (centres undefined)	90	108	92	x	x	-1
C=C(Br)Cn1c(CC)nc2ccccc21	96	107	101	x	x	2
COC(=O)c1ccc(CSc2nc(N3CCOCC3)c3c(c2C#N)CC(C)(C)OC3)o1	104	93	32*	x	10	5
CCCNc1nc2c(c(=O)n(C)c(=O)n2C)n1CCC(C)C	89	102	79	33*	-25	1
CC(C)n1c2ccccc2c2nc3ccccc3nc21	92	97	79	2	100*	-2
O=C(CSc1nc(-c2ccco2)cc(C(F)(F)F)n1)NCCc1ccccc1	96	100	79	-6	23	-8
CCOC(=O)N1CCN(C(=O)c2cnn3c(C(F)F)cc(-c4ccc(C)cc4)nc23)CC1	90	99	68	-6	11	-6
Cc1ccc(-n2c(SCC(=O)Nc3ccc4c(c3)OCCO4)nnc2-c2ccco2)cc1	43*	57	14*	-7	-14	-4
CCc1ccc2[nH]c(=O)c(C(c3nnnn3CCOC)N3CCN(c4ccccc4)CC3)cc2c1 (centres undefined)	97	85	98	0	13	-12
CCCOc1ccc(C(=O)C(CN2CCOCC2)c2ccccc2)cc1 (centres undefined)	46*	3.0*	1.6*	x	x	x
CC(C)(C)NC(=O)C(c1ccco1)N(C(=O)Cn1nnc(-c2ccc(F)cc2)n1)c1ccccc1 (centres undefined)	99	106	103	-5	x	x
CCc1ccc(CCC(=O)Nc2sc3c(c2C#N)CCCC3)o1	58	34	33*	89*	32	-5
COc1ccccc1N1CCN(C(=O)C2c3ccccc3Oc3ccccc32)CC1	58	39	30*	70*	15	-2
Cc1ccc(C(=O)Oc2ccccc2N2C(=O)C3CCC(C)CC3C2=O)cc1 (centres undefined)	x	x	x	x	x	3
O=C(Nc1cccc(Cl)c1)Nc1cccc(Cl)c1	95	82	85	x	x	x
COc1ccc2nc(SCC(=O)N3CC(=O)Nc4ccccc43)c(C#N)cc2c1	x	x	x	x	x	-11
O=C(CCC1CCCC1)N1CCN(C2CCCC2)CC1	87	94	88	-4	0	-3
Cc1cc(CCN2CCC(=O)NC2=O)ccc1OC(C)C	98	97	102	4	-12	4
CCOC(=O)CSC1=C(C#N)C(c2ccco2)C(C(=O)Nc2cccc(C(F)(F)F)c2)=C(C)N1 (centres undefined)	96	88	92	0	61*	-10
CCCC1C2CN(C(C)C)CC=C2C(C#N)=C(N)C1(C#N)C#N (centres undefined)	97	94	21*	-2	-1	3
COc1ccc(OC)c(S(=O)(=O)N2CCC(C(=O)NCc3ccccc3)CC2)c1	101	98	88	1	3	-3
Cc1ccc(NC(=O)CSc2nc3ccccc3c(=O)n2CCCC(=O)N2CCCC2)cc1	77	61	15*	x	11	-6
SMILES	Lung fibro prol	HUVEC prolif 384	H69AR growth 86K	Jurkat viability	tolC growth inh	E coli WT exp
CC(C)c1ccc(C2C3CSCC=C3C(C#N)=C(N)C2(C#N)C#N)cc1 (centres undefined)	86	6.8*	1.4*	x	x	7
COc1cc(C(=O)Oc2c(CN3CCOCC3)cc(Cl)c3cccnc23)cc(OC)c1OC	4.7*	82	2.1*	7	47	42
COc1ccccc1CNC(=O)c1c(N)n(CCCN2CCOCC2)c2nc3ccccc3nc12	x	x	x	x	x	9
O=C(c1ccc2c(=O)n(Cc3ccc4c(c3)OCO4)c(=S)[nH]c2c1)N1CCCCC1	93	73	35*	x	-13	-5
N#Cc1cccc(NC(=O)Nc2cccs2)c1	92	82	84	-4	16	73*
Cn1c(-c2ccc3ccccc3n2)nc2cnccc21	87	29*	74	8	-5	-2
O=C(O)Cc1ccc(NC(=O)c2ccc(NC(=O)c3ccco3)cc2)cc1	99	99	90	x	x	-9
CCC(O)CNc1nc(-n2nc(C)cc2C)nc2sc3c(c12)CCCC3 (centres undefined)	80	104	8.4*	-4	9	x
COc1ccc(CNC(=O)c2cc(-c3ccccc3OC)on2)cc1	92	88	98	4	69*	-2
CC(Sc1nnc(-c2cccs2)n1Cc1ccccc1)C(=O)NCc1ccc2c(c1)OCO2 (centres undefined)	87	79	30*	x	x	-11
O=C1CC(c2ccncc2)c2cc3c(cc2N1)OCCO3 (centres undefined)	103	84	93	-5	-12	9
Cn1c(Cn2c(=O)sc3ccccc32)nnc1SCC(=O)N1CCc2ccccc21	95	87	95	-8	4	-3
CCC(C)n1c(NC(=O)c2ccccc2)c(C#N)c2nc3ccccc3nc21 (centres undefined)	101	51	2.9*	x	x	x
COc1ccc(OCC(O)Cn2cnc(-c3ccc(Br)cc3)c2)cc1 (centres undefined)	99	84	39*	x	x	x
COC(=O)Nc1sc2c(c1C(=O)NCc1ccco1)CCCC2	93	83	78	4	-7	-1
Cc1ccc(-c2nc(N/N=C/c3cccnc3)c3ccccc3n2)cc1	50	57	26*	x	x	-5
COc1cccc(-c2cc(C(=O)N3CC4(C)CC3CC(C)(C)C4)no2)c1 (centres undefined)	92	55	45	0	80*	-9
c1ccc2c(c1)ncn2-c1ncnc2sc3c(c12)CCCC3	93	87	80	x	x	1
c1ccc(Cn2nnnc2C(c2ccccc2)N2CCN(c3nc4ccccc4s3)CC2)cc1 (centres undefined)	95	121	80	0	15	-11
COc1cccc(NC(=O)c2ccccc2NS(C)(=O)=O)c1	102	96	83	4	-1	2
CC(C)(C)c1csc(NC(=O)c2cccs2)n1	94	96	94	-8	45	-4
COc1ccc(CC(NC(C)=O)C(=O)NC2CCN(C(=O)c3cnccn3)CC2)cc1 (centres undefined)	112	111	85	x	x	-2
O=S(=O)(C/C(=C/CO)S(=O)(=O)c1ccccc1)c1ccccc1	x	x	x	98*	-4	18
